Measured values taken from ChEMBL document CHEMBL5236662, “Synthesis and biological evaluation of tert-butyl ester and ethyl ester prodrugs of L-γ-methyleneglutamic acid amides for cancer” (Bioorg Med Chem, 2023).

Legend:
[1] = test system: MCF7; assay: Antiproliferative activity against human MCF7 cells assessed as inhibition of cell growth incubated for 72 hrs by Hoechst 33342/propidium iodide staining based fluorescence analysis; format: functional; settings: MCF7, 72 h
[2] = test system: SK-BR-3; assay: Antiproliferative activity against human SK-BR-3 cells assessed as inhibition of cell growth incubated for 72 hrs by Hoechst 33342/propidium iodide staining based fluorescence analysis; format: functional; settings: SK-BR-3, 72 h
[3] = test system: MDA-MB-231; assay: Antiproliferative activity against human MDA-MB-231 cells assessed as inhibition of cell growth incubated for 72 hrs by Hoechst 33342/propidium iodide staining based fluorescence analysis; format: functional; settings: MDA-MB-231, 72 h
[4] = (§1) Cytotoxicity against human MCF-10A cells assessed as inhibition of cell growth incubated for 72 hrs by Hoechst 33342/propidium iodide staining based fluorescence analysis; format: toxicity; settings: human, MCF-10A cells
[5] = test system: BNC3; assay: Antiproliferative activity against human BNC3 cells assessed as suppression of cell growth incubated for 24 to 72 hrs by CCK-8 assay; format: functional, cell-based; settings: dose 10-300 µM, time 24-72 hrs
In short: (§2)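 Primary patient-derived glioblastoma lines were grown in RPMI 1640 with 10% FBS. Cells were seeded at 3,000 per well and dosed 24 h later at 10, 50, 100, 200 and 300 μM for 24 or 72 h, with BiCNU as control. CCK-8 was added and OD450 read after 2 h at 37 °C. Data are % cell survival, from 3 independent replicates.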

[6] = test system: BNC6; assay: Antiproliferative activity against human BNC6 cells assessed as suppression of cell growth incubated for 24 to 72 hrs by CCK-8 assay; format: functional, cell-based; settings: dose 10-300 µM, time 24-72 hrs; in short: as §2
[7] = Antiproliferative activity against human BNC3 cells assessed as inhibition of cell growth incubated for 72 hrs by CCK-8 assay; format: functional, cell-based; settings: BNC3, 72 h; in short: as §2
[8] = Antiproliferative activity against human BNC6 cells assessed as inhibition of cell growth incubated for 72 hrs by CCK-8 assay; format: functional, cell-based; settings: BNC6, 72 h; in short: as §2
[9] = Antiproliferative activity against human WSU-HN30 cells assessed as inhibition of cell growth incubated for 72 hrs by CCK-8 assay; format: functional, cell-based; settings: WSU-HN30, 72 h
In short: (§3)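 Radiotherapy-resistant HNSCC lines were used: HN30 from pharynx SCC and HN31 from a lymph-node metastasis of the same patient. Cells in RPMI 1640 with 10% FBS were seeded at 3,000 per well and treated 24 h later with 10–300 μM (5 levels) for 24 or 72 h, with cisplatin as control. CCK-8 was read at OD450 after 2 h. Data are % survival, n = 3 independent experiments.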

[10] = Antiproliferative activity against human WSU-HN31 cells assessed as inhibition of cell growth incubated for 72 hrs by CCK-8 assay; format: functional, cell-based; settings: WSU-HN31, 72 h; in short: as §3
[11] = test system: WSU-HN30; assay: Antiproliferative activity against human WSU-HN30 cells assessed as suppression of cell growth incubated for 24 to 72 hrs by CCK-8 assay; format: functional, cell-based; settings: dose 10-300 µM, time 24-72 hrs; in short: as §3
[12] = test system: WSU-HN31; assay: Antiproliferative activity against human WSU-HN31 cells assessed as suppression of cell growth incubated for 24 to 72 hrs by CCK-8 assay; format: functional, cell-based; settings: dose 10-300 µM, time 24-72 hrs; in short: as §3
[13] = (§4) Cytotoxicity against human MCF-10A cells assessed as inhibition of cell growth incubated for 24 hrs by Hoechst 33342/propidium iodide staining based fluorescence analysis; format: toxicity; settings: human, MCF-10A cells
[14] = test system: MCF-10A; assay: as §1; format: toxicity; settings: mcf-10a
[15] = test system: MCF-10A; assay: as §4; format: toxicity; settings: mcf-10a
[16] = test system: MCF7; assay: Antiproliferative activity against human MCF7 cells assessed as inhibition of cell growth incubated for 24 hrs by Hoechst 33342/propidium iodide staining based fluorescence analysis; format: functional; settings: MCF7, 24 h

| IC50 [1] [mM] | IC50 [2] [mM] | IC50 [3] [mM] | SMILES | IC50 at 72 h [4] [mM] | other results |
| --- | --- | --- | --- | --- | --- |
| < 1 | < 1 | < 1 | C=C(C[C@H](NC(=O)OC(C)(C)C)C(=O)OC(C)(C)C)C(=O)NC1CC1 | > 1 |  |
| < 1 | < 1 | > 1 | C=C(C[C@H](NC(=O)OC(C)(C)C)C(=O)OC(C)(C)C)C(N)=O | > 1 |  |
| > 1 | < 1 | > 1 | C=C(C[C@H](NC(=O)OC(C)(C)C)C(=O)OCC)C(=O)NCc1ccc(F)cc1 | > 1 |  |
| > 1 | > 1 | > 1 | C=C1C[C@@H](C(=O)OCC)NC1=O | > 1 |  |
|  |  |  | C=C(C[C@H](N)C(=O)O)C(=O)N1CCCCC1 | > 1 | Activity [5]: Dose-Dependent Effect; Activity [6]: Dose-Dependent Effect; IC50 [7]: 158 µM; IC50 [8]: 199 µM; IC50 [9]: 97 µM; IC50 [10]: 207 µM; Activity [11]: Dose-Dependent Effect; Activity [12]: Dose-Dependent Effect; IC50 at 24 h [13]: > 1 mM |
|  |  |  | C=C(C[C@H](N)C(=O)O)C(=O)Nc1ccc(F)cc1 | > 1 | Activity [5]: Dose-Dependent Effect; Activity [6]: Dose-Dependent Effect; IC50 [7]: 182 µM; IC50 [8]: 194 µM; IC50 [9]: 220 µM; IC50 [10]: 202 µM; Activity [11]: Dose-Dependent Effect; Activity [12]: Dose-Dependent Effect; IC50 at 24 h [13]: > 1 mM |
| > 1 | > 1 | < 1 | C=C1C[C@@H](C(=O)OC(C)(C)C)NC1=O | > 1 |  |
|  |  |  | C=C(C[C@H](N)C(=O)O)C(=O)NC1CC1 | > 1 | Activity [5]: Dose-Dependent Effect; Activity [6]: Dose-Dependent Effect; IC50 [7]: 171 µM; IC50 [8]: 187 µM; IC50 [9]: 105 µM; IC50 [10]: 196 µM; Activity [11]: Dose-Dependent Effect; Activity [12]: Dose-Dependent Effect; IC50 at 24 h [13]: > 1 mM |
| > 1 | > 1 | > 1 | C=C(C[C@H](NC(=O)OC(C)(C)C)C(=O)OCC)C(=O)NC1CC1 | > 1 |  |
| > 1 | > 1 | > 1 | C=C1C[C@@H](C(=O)O)NC1=O | > 1 |  |
|  |  |  | C=C(C[C@H](N)C(=O)O)C(N)=O | > 1 | IC50 at 24 h [13]: > 1 mM |
| < 1 | < 1 | < 1 | CC/C(=C(\c1ccccc1)c1ccc(OCCN(C)C)cc1)c1ccccc1 [TAMOXIFEN] |  | IC50 [14]: > 1 mM; IC50 [15]: > 1 mM |
| > 1 | < 1 | < 1 | C=C(C[C@H](NC(=O)OC(C)(C)C)C(=O)OC(C)(C)C)C(=O)Nc1ccccc1 | > 1 |  |
| > 1 | < 1 | > 1 | C=C(C[C@H](NC(=O)OC(C)(C)C)C(=O)OCC)C(=O)NCc1ccccc1 | > 1 |  |
| < 1 | < 1 | < 1 | C=C(C[C@H](NC(=O)OC(C)(C)C)C(=O)OC(C)(C)C)C(=O)N1CCCCC1 | > 1 |  |
| > 1 | < 1 | > 1 | C=C(C[C@H](NC(=O)OC(C)(C)C)C(=O)OCC)C(=O)Nc1ccc(Cl)cc1 | > 1 |  |
| > 1 | > 1 | > 1 | C=C1C[C@@H](C(=O)OCC)N(C(=O)OC(C)(C)C)C1=O | > 1 |  |

| IC50 [1] [mM] | IC50 [2] [mM] | IC50 [3] [mM] | SMILES | IC50 at 72 h [4] [mM] | other results |
| --- | --- | --- | --- | --- | --- |
| > 1 | < 1 | < 1 | C=C(C[C@H](NC(=O)OC(C)(C)C)C(=O)OC(C)(C)C)C(=O)NCc1ccccc1 | > 1 |  |
| > 1 | > 1 | > 1 | C=C(C[C@H](NC(=O)OC(C)(C)C)C(=O)OCC)C(=O)Nc1ccccc1 | > 1 |  |
| > 1 | > 1 | > 1 | C=C(C[C@H](NC(=O)OC(C)(C)C)C(=O)OCC)C(=O)N1CCCCC1 | > 1 |  |
|  |  |  | C=C(C[C@H](N)C(=O)O)C(=O)Nc1ccc(Cl)cc1 | > 1 | IC50 at 24 h [13]: > 1 mM |
|  |  |  | C=C(C[C@H](N)C(=O)O)C(=O)Nc1ccccc1 | > 1 | Activity [5]: Dose-Dependent Effect; Activity [6]: Dose-Dependent Effect; IC50 [7]: 218 µM; IC50 [8]: 210 µM; IC50 [9]: 92.9 µM; IC50 [10]: 199 µM; Activity [11]: Dose-Dependent Effect; Activity [12]: Dose-Dependent Effect; IC50 at 24 h [13]: > 1 mM; IC50 [16]: > 1 mM |
| > 1 | > 1 | < 1 | C=C1C[C@@H](C(=O)OC(C)(C)C)N(C(=O)OC(C)(C)C)C1=O | > 1 |  |
| < 1 | < 1 | < 1 | O=C(c1cc(Cc2n[nH]c(=O)c3ccccc23)ccc1F)N1CCN(C(=O)C2CC2)CC1 [OLAPARIB] | > 1 | IC50 [15]: > 1 mM; IC50 [16]: > 1 mM |
| > 1 | < 1 | < 1 | C=C(C[C@H](NC(=O)OC(C)(C)C)C(=O)OC(C)(C)C)C(=O)NCc1ccc([N+](=O)[O-])cc1 | > 1 |  |
| > 1 | < 1 | < 1 | C=C(C[C@H](NC(=O)OC(C)(C)C)C(=O)OC(C)(C)C)C(=O)Nc1ccc(F)cc1 |  | IC50 [14]: < 1 mM |
| > 1 | < 1 | < 1 | C=C(C[C@H](NC(=O)OC(C)(C)C)C(=O)OC(C)(C)C)C(=O)NCc1ccc(F)cc1 | > 1 |  |
|  |  |  | C=C(C[C@H](N)C(=O)O)C(=O)NCc1ccc([N+](=O)[O-])cc1 | > 1 | Activity [5]: Dose-Dependent Effect; Activity [6]: Dose-Dependent Effect; IC50 [7]: 156 µM; IC50 [8]: 180 µM; IC50 [9]: 91.8 µM; IC50 [10]: 194 µM; Activity [11]: Dose-Dependent Effect; Activity [12]: Dose-Dependent Effect; IC50 at 24 h [13]: > 1 mM |
| > 1 | < 1 | < 1 | C=C(C[C@H](NC(=O)OC(C)(C)C)C(=O)OCC)C(N)=O | > 1 |  |
| > 1 | < 1 | > 1 | C=C(C[C@H](NC(=O)OC(C)(C)C)C(=O)OCC)C(=O)NCc1ccc([N+](=O)[O-])cc1 | > 1 |  |
|  |  |  | C=C(C[C@H](N)C(=O)O)C(=O)NCc1ccccc1 | > 1 | Activity [5]: Dose-Dependent Effect; Activity [6]: Dose-Dependent Effect; IC50 [7]: 171 µM; IC50 [8]: 188 µM; IC50 [9]: 119 µM; IC50 [10]: 199 µM; Activity [11]: Dose-Dependent Effect; Activity [12]: Dose-Dependent Effect; IC50 at 24 h [13]: > 1 mM; IC50 [16]: > 1 mM |
|  |  |  | O=NN(CCCl)C(=O)NCCCl [CARMUSTINE] |  | IC50 [7]: 157 µM; IC50 [8]: 160 µM |
| > 1 | < 1 | > 1 | C=C(C[C@H](NC(=O)OC(C)(C)C)C(=O)OCC)C(=O)Nc1ccc(F)cc1 | > 1 |  |
| > 1 | > 1 | > 1 | C=C(C[C@H](NC(=O)OC(C)(C)C)C(=O)OC(C)(C)C)C(=O)Nc1ccc(Cl)cc1 | > 1 |  |
